{"source": "ChEMBL document CHEMBL3091462", "about": "(J Nat Prod, 2013)", "key": {"SW-620 [1]": {"test_system": "SW-620", "test": "Cell cycle arrest in human SW620 cells assessed as accumulation at G2/M phase at 2 uM after 48 hrs using propidium iodide staining by flow cytometry (reference value: 9.1 +/- 0.3%)", "assay_type": "functional"}, "HCT-116 [2]": {"test_system": "HCT-116", "test": "Cell cycle arrest in human HCT116 cells assessed as accumulation at S phase at 10 uM after 48 hrs using propidium iodide staining by flow cytometry (reference value: 36.3 +/- 1.7%)", "assay_type": "functional"}, "[3]": {"test": "Cytotoxicity against human CCD-112CoN cells assessed as cell viability up to 10 uM after 24 to 72 hrs", "assay_type": "cell-based", "in_short": "(§1)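 Cells seeded at 10^5 per well in RPMI 1640/10% FBS at 37 °C. Subconfluent cells exposed to 0, 0.1, 0.5, 1, 2, 5 or 10 μM for 48 h, or to 10 μM for 24, 48 and 72 h; ethanol vehicle, at most 0.01% v/v final. Cells trypsinized and counted by hemocytometer. Viability as % of control, means ± SD, three experiments in triplicate.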"}, "HCT-116 [4]": {"test_system": "HCT-116", "test": "Induction of apoptosis in human HCT116 cells expressing p21 siRNA assessed as change in cell morphology at 10 uM after 24 hrs by phase-contrast microscopic analysis", "assay_type": "functional, cell-based", "in_short": "(§2)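 Cells plated at 5 × 10^4 per well and transfected with 100 nM scrambled or p21 siRNA in OPTI-MEM for 4 h. Complete RPMI medium was added and cells grown a further 24 h, then exposed to 10 μM for 24 h. Viability measured by direct count after trypan blue staining. Morphology viewed by phase-contrast at 200×. Means ± SD, three experiments in triplicate.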"}, "SW-620 [5]": {"test_system": "SW-620", "test": "Cell cycle arrest in human SW620 cells assessed as accumulation at S phase at 2 uM after 48 hrs using propidium iodide staining by flow cytometry (reference value: 43.1 +/- 1%)", "assay_type": "functional"}, "SW-620 [6]": {"test_system": "SW-620", "test": "Effect on p57 expression in p53 deficient human SW620 cells at 0.5 to 10 uM after 24 hrs by immunoblotting", "assay_type": "functional, cell-based"}, "SW-620 [7]": {"test_system": "SW-620", "test": "Increase of p21 expression in human SW620 cells at 0.5 to 10 uM after 24 hrs by immunoblotting", "assay_type": "functional, cell-based", "in_short": "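HCT-116 or SW-620 cells treated with 0–10 μM for 24 h. Lysates probed for p21 by SDS-PAGE immunoblotting with ECL detection; β-actin as loading control.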"}, "HCT-116 [8]": {"test_system": "HCT-116", "test": "Antitumor activity against human HCT116 cells xenografted in BALB/c-nude mouse assessed as reduction of tumor weight at 100 mg/kg, po administered every other day from day 2 to 21 (reference value: 469 mg)", "assay_type": "functional", "in_short": "(§3)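 Male BALB/c-nude mice; 2 × 10^6 tumour cells in 0.2 mL PBS injected intradermally into the flank on day 0, n = 10 per group. Oral dosing every other day for 3 weeks, starting 2 days after inoculation. Caliper tumour volume = (width)2 × length/2, measured periodically. Tumours excised and weighed at day 21. Means ± SE.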"}, "HCT-116 [9]": {"test_system": "HCT-116", "test": "Antitumor activity against human HCT116 cells xenografted in BALB/c-nude mouse assessed as reduction of tumor volume at 100 mg/kg, po administered every other day from day 2 to 21", "assay_type": "functional, organism-based", "parameters": "dose 100 mg/kg", "in_short": "as §3"}, "HCT-116 [10]": {"test_system": "HCT-116", "test": "Cell cycle arrest in human HCT116 cells assessed as accumulation at G0/G1 phase at 0.5 uM after 48 hrs using propidium iodide staining by flow cytometry (reference value: 56.7 +/- 1.9%)", "assay_type": "functional"}, "HCT-116 [11]": {"test_system": "HCT-116", "test": "Induction of apoptosis in human HCT116 cells expressing p21 siRNA assessed as increase of expression of cleaved caspase-9 and caspase-3 at 10 uM after 24 hrs by immunoblotting", "assay_type": "functional, cell-based", "in_short": "(§4)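 Cells transfected with 100 nM scrambled or p21 siRNA for 4 h, then grown 24 h in complete medium and treated with 10 μM for 24 h. p21, caspase-9/-3 and cleaved forms analysed by 15% SDS-PAGE immunoblot with densitometry. Means ± SD, three experiments in triplicate.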"}, "SW-620 [12]": {"test_system": "SW-620", "test": "Decrease of cyclin A expression in human SW620 cells after 24 hrs by immunoblotting", "assay_type": "functional, cell-based", "in_short": "(§5)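 HCT-116 or SW-620 cells exposed to 0–10 μM for 24 h. Cells lysed in Tris/NaCl/EDTA/1% Triton X-100 buffer with protease and phosphatase inhibitors at 4 °C, protein measured by BCA. Lysates run on 10–12.5% SDS-PAGE and immunoblotted, ECL detection. Cdk2, cyclin A and cyclin E antibodies used at 1:500; β-actin as loading control.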"}, "HCT-116 [13]": {"test_system": "HCT-116", "test": "Cell cycle arrest in human HCT116 cells assessed as accumulation at S phase at 1 uM after 48 hrs using propidium iodide staining by flow cytometry (reference value: 36.3 +/- 1.7%)", "assay_type": "functional"}, "HCT-116 [14]": {"test_system": "HCT-116", "test": "Induction of apoptosis in human HCT116 cells at 10 uM after 48 hrs using Annexin V-FITC and propidium iodide staining by flow cytometry (reference value: 7.6 +/- 3%)", "assay_type": "functional", "in_short": "(§6)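 Subconfluent cells in RPMI 1640 + 10% FBS treated with 0–10 μM for 48 h. Harvested cells incubated 10 min with FITC-annexin V/PI, then analysed by flow cytometry (488/525 nm for annexin V-FITC, 488/675 nm for PI). Reported as % apoptotic cells, means ± SD of three experiments in triplicate.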"}, "SW-620 [15]": {"test_system": "SW-620", "test": "Induction of apoptosis in human SW620 cells at 10 uM after 48 hrs using Annexin V-FITC and propidium iodide staining by flow cytometry (reference value: 3.8 +/- 2.1%)", "assay_type": "functional", "in_short": "as §6"}, "HCT-116 [16]": {"test_system": "HCT-116", "test": "Decrease of cyclin E expression in human HCT116 cells after 24 hrs by immunoblotting", "assay_type": "functional, cell-based", "in_short": "as §5"}, "HCT-116 [17]": {"test_system": "HCT-116", "test": "Cell cycle arrest in human HCT116 cells assessed as accumulation at S phase at 0.1 uM after 48 hrs using propidium iodide staining by flow cytometry (reference value: 36.3 +/- 1.7%)", "assay_type": "functional"}, "HCT-116 [18]": {"test_system": "HCT-116", "test": "Cell cycle arrest in human HCT116 cells assessed as accumulation at S phase at 5 uM after 48 hrs using propidium iodide staining by flow cytometry (reference value: 36.3 +/- 1.7%)", "assay_type": "functional"}, "SW-620 [19]": {"test_system": "SW-620", "test": "Decrease of Cdk2 expression in human SW620 cells after 24 hrs by immunoblotting", "assay_type": "functional, cell-based", "in_short": "as §5"}, "SW-620 [20]": {"test_system": "SW-620", "test": "Induction of apoptosis in human SW620 cells expressing p21 siRNA assessed as increase of expression of cleaved caspase-9 and caspase-3 at 10 uM after 24 hrs by immunoblotting", "assay_type": "functional, cell-based", "in_short": "as §4"}, "HCT-116 [21]": {"test_system": "HCT-116", "test": "Decrease of cyclin A expression in human HCT116 cells after 24 hrs by immunoblotting", "assay_type": "functional, cell-based", "in_short": "as §5"}, "HCT-116 [22]": {"test_system": "HCT-116", "test": "Cytotoxicity against human HCT116 cells assessed as cell viability at 10 uM after 48 to 72 hrs", "assay_type": "functional, cell-based", "in_short": "as §1"}, "SW-620 [23]": {"test_system": "SW-620", "test": "Induction of apoptosis in human SW620 cells expressing p21 siRNA assessed as change in cell morphology at 10 uM after 24 hrs by phase-contrast microscopic analysis", "assay_type": "functional, cell-based", "in_short": "as §2"}, "SW-620 [24]": {"test_system": "SW-620", "test": "Cytotoxicity against human SW620 cells at 0.5 to 10 uM", "assay_type": "functional, cell-based", "details": "TDE = time-dependent effect", "in_short": "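SW-620 cells seeded at 10^5 per well in RPMI 1640 + 10% FBS at 37 °C, then treated when subconfluent with 0–10 μM for 48 h (or 10 μM for 24–72 h). Ethanol vehicle, at most 0.01% v/v final. Cells trypsinized and counted on a hemocytometer. Result given as % of control, means ± SD of three experiments in triplicate.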"}, "HCT-116 [25]": {"test_system": "HCT-116", "test": "Cell cycle arrest in human HCT116 cells assessed as accumulation at G0/G1 phase at 0.1 uM after 48 hrs using propidium iodide staining by flow cytometry (reference value: 56.7 +/- 1.9%)", "assay_type": "functional"}}, "note": "Activity calls are given as the source filed them. The calls are words filed in the database; no cut-off is given here."}
{"smiles": "CC(C)c1cccc(=O)c(O)c1", "note": "[HINOKITIOL]", "values": [{"measurement": "Activity", "setting": "SW-620 [1]", "value": 4.5, "unit": "%"}, {"measurement": "Activity", "setting": "HCT-116 [2]", "value": 53.8, "unit": "%"}, {"measurement": "Activity", "setting": "[3]", "value": "Non-toxic"}, {"measurement": "Activity", "setting": "HCT-116 [4]", "value": "inactive"}, {"measurement": "Activity", "setting": "SW-620 [5]", "value": 52.4, "unit": "%"}, {"measurement": "Activity", "setting": "SW-620 [6]", "value": "inactive"}, {"measurement": "Activity", "setting": "SW-620 [7]", "value": "Active"}, {"measurement": "Activity", "setting": "HCT-116 [8]", "value": 245, "unit": "mg"}, {"measurement": "Activity", "setting": "HCT-116 [9]", "value": "Active"}, {"measurement": "Activity", "setting": "HCT-116 [10]", "value": 56.5, "unit": "%"}, {"measurement": "Activity", "setting": "HCT-116 [11]", "value": "inactive"}, {"measurement": "Activity", "setting": "SW-620 [12]", "value": "Dose-dependent effect"}, {"measurement": "Activity", "setting": "HCT-116 [13]", "value": 37.2, "unit": "%"}, {"measurement": "Activity", "setting": "HCT-116 [14]", "value": 24.7, "unit": "%"}, {"measurement": "Activity", "setting": "SW-620 [15]", "value": 80.3, "unit": "%"}, {"measurement": "Activity", "setting": "HCT-116 [16]", "value": "Dose-dependent effect"}, {"measurement": "Activity", "setting": "HCT-116 [17]", "value": 34.4, "unit": "%"}, {"measurement": "Activity", "setting": "HCT-116 [18]", "value": 43.5, "unit": "%"}, {"measurement": "Activity", "setting": "SW-620 [19]", "value": "Dose-dependent effect"}, {"measurement": "Activity", "setting": "SW-620 [20]", "value": "inactive"}, {"measurement": "Activity", "setting": "HCT-116 [21]", "value": "Dose-dependent effect"}, {"measurement": "Activity", "setting": "HCT-116 [22]", "value": "Active"}, {"measurement": "Activity", "setting": "SW-620 [23]", "value": "inactive"}, {"measurement": "Activity", "setting": "SW-620 [24]", "value": "tde"}, {"measurement": "Activity", "setting": "HCT-116 [25]", "value": 58.1, "unit": "%"}]}
